According to ChEMBL document CHEMBL4425094, “Novel Benzo[a]quinolizidine Analogs Induce Cancer Cell Death through Paraptosis and Apoptosis” (J Med Chem, 2016):

Columns and labels:
HeLa = assay: Cytotoxicity against human HeLa cells assessed as cell growth inhibition after 24 hrs by MTT assay; format: functional, cell-based
Method in brief: (§1)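 Cells seeded 24 h in RPMI 1640 + 10% FBS. RWPE-1 was kept in K-SFM with bovine pituitary extract and EGF. Cells then exposed to compounds for 24 h at 37 °C, 5% CO2, with DMSO vehicle and docetaxel as positive control. MTT added for 4 h, absorbance read at 570 nm. Triplicate runs, IC50 reported as mean of three experiments.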

K562 = assay: Cytotoxicity against human K562 cells assessed as cell growth inhibition after 24 hrs by MTT assay; format: functional, cell-based; conditions: K562, 24 h; method in brief: as §1
MDA-MB-231 = assay: Cytotoxicity against human MDA-MB-231 cells assessed as cell growth inhibition after 24 hrs by MTT assay; format: functional, cell-based; conditions: MDA-MB-231, 24 h; method in brief: as §1
MCF7 = assay: Cytotoxicity against human MCF7 cells assessed as cell growth inhibition after 24 hrs by MTT assay; format: functional, cell-based; conditions: MCF7, 24 h; method in brief: as §1
DU-145 = assay: Cytotoxicity against human DU145 cells assessed as cell growth inhibition after 24 hrs by MTT assay; format: functional, cell-based; conditions: DU-145, 24 h; method in brief: as §1
RWPE-1 = assay: Cytotoxicity against human RWPE1 cells assessed as cell growth inhibition after 24 hrs by MTT assay; format: cell-based; conditions: RWPE-1, 24 h; method in brief: as §1
PC-3 = assay: Cytotoxicity against human PC3 cells assessed as cell growth inhibition after 24 hrs by MTT assay; format: functional, cell-based; conditions: PC-3, 24 h; method in brief: as §1

Row | SMILES | IC50 (HeLa) [µM] | IC50 (K562) [µM] | IC50 (MDA-MB-231) [µM] | IC50 (MCF7) [µM] | IC50 (DU-145) [µM] | IC50 (RWPE-1) [µM] | IC50 (PC-3) [µM]
1 | CC1(C)C[C@@H](O)C[C@H]2c3cc(OCc4ccccc4)c(OCc4ccccc4)cc3CCN21 (relative stereo) | 7.22 | 5.44 | 5.01 |  |  |  | 
2 | CCC[C@@H]1C[C@@H](O)/C=C\C(CC)[C@H]2c3cc(OCc4ccccc4)c(OCc4ccccc4)cc3CCN12 (some centres not stated) | 3.43 | 5.61 | 2.72 |  |  |  | 
3 | O=[N+]([O-])c1ccc([C@@H]2C[C@H](O)C[C@H]3c4cc(OCc5ccccc5)c(OCc5ccccc5)cc4CCN23)cc1 | > 20 | > 20 | > 20 | > 20 | > 20 | > 20 | > 20
4 | C[C@@H]1CC(=O)C[C@H]2c3cc(OCc4cc(C(F)(F)F)cc(C(F)(F)F)c4)c(OCc4cc(C(F)(F)F)cc(C(F)(F)F)c4)cc3CCN12 (relative stereo) | > 20 | > 20 | > 20 | > 20 | > 20 | > 20 | > 20
5 | O=C1C[C@@H](c2ccccc2)N2CCc3cc(OCc4ccccc4)ccc3[C@@H]2C1 (relative stereo) | > 20 | > 20 | > 20 | > 20 | > 20 | > 20 | > 20
6 | O[C@@H]1C[C@@H](c2ccccc2)N2CCc3ccccc3[C@@H]2C1 | > 20 | > 20 | > 20 | > 20 | > 20 | > 20 | > 20
7 | C[C@@H]1C[C@H](O)C[C@H]2c3cc(OCc4cc(F)cc(F)c4)c(OCc4cc(F)cc(F)c4)cc3CCN12 | 3.04 | 2.29 | 3.16 |  |  |  | 
8 | C[C@@H]1CC(=O)C[C@H]2c3cc(OCc4ccccc4)c(OCc4ccccc4)cc3CCN12 (relative stereo) | 2.99 | > 20 | 2.52 | 2.23 | 4.25 |  | 2.27
9 | CCC[C@@H]1C[C@H](O)C[C@H]2c3cc(OCc4ccccc4)c(OCc4ccccc4)cc3CCN12 | 5.49 | 3.88 | 6.72 |  |  |  | 
10 | C[C@@]1(O)C[C@@H](c2ccccc2)N2CCc3cc(OCc4ccccc4)c(OCc4ccccc4)cc3[C@@H]2C1 | 6.57 | 1.98 | 5.48 | 9.2 | 11.6 | 2.02 | 
11 | CCC[C@@H]1C[C@@H](O)C[C@H]2c3cc(OCc4ccccc4)c(OCc4ccccc4)cc3CCN12 | 2.38 | 2.32 | 2.57 |  |  |  | 
12 | C[C@@H]1C[C@H](O)C[C@H]2c3cc(OCc4ccc(C(C)(C)C)cc4)c(OCc4ccc(C(C)(C)C)cc4)cc3CCN12 | 2.56 | 2.88 | 1.46 |  |  |  | 
13 | C[C@@H]1C[C@H](O)C[C@H]2c3cc(OCc4ccc(Br)cc4)c(OCc4ccc(Br)cc4)cc3CCN12 | 2.88 | 3.15 | 2.25 |  |  | 2.89 | 
14 | C[C@@H]1C[C@@](C)(O)C[C@H]2c3cc(OCc4ccccc4)c(OCc4ccccc4)cc3CCN12 | 5.21 |  | 6.47 | 1.39 | 2.11 |  | 2.6
15 | CC[C@@H]1C[C@H](O)C[C@H]2c3cc(OCc4ccccc4)c(OCc4ccccc4)cc3CCN12 | 5.27 | 3.81 | 10.2 | 3.02 | 3.37 |  | 3.52
16 | CCC[C@@H]1C[C@@](C)(O)C[C@H]2c3cc(OCc4ccccc4)c(OCc4ccccc4)cc3CCN12 | 6.34 | 6.81 | 2.37 |  |  |  | 
17 | C[C@@H]1C[C@H](O)C[C@H]2c3cc(OCc4ccccc4)c(OCc4ccccc4)cc3CCN12 | 1.06 | 3.26 | 7.22 | 2.5 | 1.95 |  | 7.67
